Measurements gathered from unrelated publications.
Each line is one published result; the experiments were not run side by side.
Target: Serine/threonine-protein kinase PLK4 (PLK4, Homo sapiens, UniProt O00444)
Residues used in one study (O00444 1-970): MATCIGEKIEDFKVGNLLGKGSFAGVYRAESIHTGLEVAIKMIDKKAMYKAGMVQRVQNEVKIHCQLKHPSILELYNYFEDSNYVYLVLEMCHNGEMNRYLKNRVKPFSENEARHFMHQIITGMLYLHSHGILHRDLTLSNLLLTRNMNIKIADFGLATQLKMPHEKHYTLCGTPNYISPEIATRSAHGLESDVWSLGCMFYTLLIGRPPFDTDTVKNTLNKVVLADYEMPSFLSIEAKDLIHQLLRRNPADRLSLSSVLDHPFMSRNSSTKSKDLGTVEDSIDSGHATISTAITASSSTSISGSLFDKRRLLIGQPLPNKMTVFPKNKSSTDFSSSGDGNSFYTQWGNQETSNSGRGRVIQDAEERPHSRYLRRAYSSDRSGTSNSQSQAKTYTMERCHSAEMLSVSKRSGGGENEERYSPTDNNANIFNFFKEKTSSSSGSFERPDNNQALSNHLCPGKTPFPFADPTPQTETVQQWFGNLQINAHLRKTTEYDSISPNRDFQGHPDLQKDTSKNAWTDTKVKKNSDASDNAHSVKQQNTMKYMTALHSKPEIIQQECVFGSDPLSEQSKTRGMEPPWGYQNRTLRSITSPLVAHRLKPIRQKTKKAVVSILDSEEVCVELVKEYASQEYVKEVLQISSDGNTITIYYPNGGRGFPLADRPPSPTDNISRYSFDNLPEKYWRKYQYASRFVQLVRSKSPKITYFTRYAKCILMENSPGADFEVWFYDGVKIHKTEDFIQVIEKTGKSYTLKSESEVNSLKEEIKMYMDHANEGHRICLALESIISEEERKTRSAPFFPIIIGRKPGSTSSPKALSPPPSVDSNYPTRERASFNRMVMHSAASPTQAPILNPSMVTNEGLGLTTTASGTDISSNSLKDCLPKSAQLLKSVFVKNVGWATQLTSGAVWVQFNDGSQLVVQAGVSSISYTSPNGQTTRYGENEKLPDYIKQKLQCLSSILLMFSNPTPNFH

| SMILES | assay | conditions | remaining binding [%] |
| --- | --- | --- | --- |
| CS(=O)(=O)N1CCCC(NC(=O)[C@H](CCC2CCCCC2)NC(=O)c2ccc(CNc3ncnc4c3nnn4-c3ccccc3)cc2)C1 (stereo partly shown) | cell-free assay, competition with immobilised ligand | 0.1 µM | 82 |
| FC(F)(F)Oc1cccc(-c2cnc3ccc(-c4ccncc4)nn23)c1 | cell-free assay, competition with immobilised ligand | 5 µM | 91 |
| CN([C@@H]1CCc2c(CC(=O)O)c3cc(S(C)(=O)=O)ccc3n2C1)S(=O)(=O)c1ccc(F)cc1 | cell-free assay, competition with immobilised ligand | 1 µM | 100 |
| O=C(c1ccc(Nc2ncc(Cl)c(-c3cc4ccccc4s3)n2)cc1)N1CCC(N2CCCC2)CC1 | binding, competition with immobilised ligand | 1 µM | 39 |
| N[C@@H]1CCN(c2nccc(-c3cnn4ncccc34)n2)C1 | binding | 1 µM | 100 |
| C[C@@H]1CN(c2ccc3ncc(-c4ccc5[nH]nc(C6CC6)c5c4)n3n2)C[C@H](C)O1 | binding, competition with immobilised ligand | 0.5 µM | 90 |
| C[C@@H]1CCN(c2nccc(-c3cnn4ncccc34)n2)C1 | binding | 1 µM | 100 |
| CCC(=O)N[C@H]1CC[C@@H](C(=O)N(C)c2ccc(-c3nc4ccccc4o3)cc2)C1 | cell-free assay, competition with immobilised ligand | 1 µM | 78 |
| CCN1CCN(Cc2ccc(C(=O)Nc3ccc(C)c(Oc4ccc5c(c4)CC(=O)N5)c3)cc2C(F)(F)F)CC1 | binding, competition with immobilised ligand | 1 µM | 100 |
| CNC(=O)c1ccc(Nc2ncc(C(F)(F)F)c(NCc3nccnc3N(C)S(C)(=O)=O)n2)cc1 | cell-free assay, competition with immobilised ligand | 0.1 µM | 79 |
| CN(C)c1ncc(F)c(-c2cnn3ncccc23)n1 | binding | 1 µM | 100 |
| O=C(Nc1c[nH]nc1C(=O)NC1CCNCC1)c1cc(F)cc(F)c1 | binding, competition with immobilised ligand | 1 µM | 97 |
| N#Cc1ccccc1CSc1nnc2c(n1)[nH]c1ccccc12 | binding, competition with immobilised ligand | 10 µM | 100 |
| COc1cnc(Nc2cccc(S(N)(=O)=O)c2)nc1N1CCN(c2ccccc2)C(=O)C1 | binding, competition with immobilised ligand | 1 µM | 96 |
| c1cncc(-c2cccc(Nc3nccc(NC4CCCCC4)n3)c2)c1 | binding, competition with immobilised ligand | 10 µM | 34 |
| O=C1CCc2cc(Nc3cc(OC4CCOCC4)c([N+](=O)[O-])cc3Cl)ccc2N1 | cell-free assay, competition with immobilised ligand | 1 µM | 86 |
| CN(C)c1nccc(-c2cnn3ncccc23)n1 | binding | 1 µM | 96 |
| O=C(c1ccc(Nc2nccc(-c3cc4ccccc4s3)n2)cc1)N1CCC(N2CCCC2)CC1 | binding, competition with immobilised ligand | 1 µM | 56 |
| CN(C)c1nccc(-c2cnc3ncccn23)n1 | binding | 1 µM | 68 |
| Cc1cnc(Nc2ccc(C(=O)N3CCC(N4CCCC4)CC3)cc2)nc1-c1cc2ccccc2s1 | binding, competition with immobilised ligand | 1 µM | 14 |
| CN(C(=O)c1ccccc1)c1cc(N(C)c2ccc3c(c2)CCc2ccc(C(=O)NCCN4CCOCC4)cc2C3=O)ccc1F | cell-free assay, competition with immobilised ligand | 1 µM | 93 |
| F[C@@H]1CCN(c2nccc(-c3cnn4ncccc34)n2)C1 | binding | 1 µM | 100 |
| C=CC(=O)N1CCC(C(=O)NCC(=O)N2CCN(c3nc(-c4cnc(N)nc4C(F)F)nc(N4CCOCC4)n3)CC2)CC1 | binding, competition with immobilised ligand | 1 µM | 89 |
| Cc1cnn2ncc(-c3ccnc(N(C)C)n3)c2c1 | binding | 1 µM | 74 |
| Cc1cc(C)c(-n2ccn3nc(-c4cccnc4)cc23)cc1NC(=O)c1cc(C#N)cc(S(F)(F)(F)(F)F)c1 | cell-free assay, competition with immobilised ligand | 0.1 µM | 64.1 |
